Test results reported in ChEMBL document CHEMBL1944567, “Synthesis, biological evaluation, and molecular modeling of chalcone derivatives as potent inhibitors of Mycobacterium tuberculosis protein tyrosine phosphatases (PtpA and PtpB)” (J Med Chem, 2012).

Columns and labels:
[1] = target: T1, Phosphotyrosine-protein phosphatase PTPB (Mycobacterium tuberculosis, UniProt P96830); assay: Inhibition of Mycobacterium tuberculosis PTP-B using p-nitrophenyl phosphate as substrate measured for 10 mins by spectrofluorimetry
T1 sequence (P96830 whole entry): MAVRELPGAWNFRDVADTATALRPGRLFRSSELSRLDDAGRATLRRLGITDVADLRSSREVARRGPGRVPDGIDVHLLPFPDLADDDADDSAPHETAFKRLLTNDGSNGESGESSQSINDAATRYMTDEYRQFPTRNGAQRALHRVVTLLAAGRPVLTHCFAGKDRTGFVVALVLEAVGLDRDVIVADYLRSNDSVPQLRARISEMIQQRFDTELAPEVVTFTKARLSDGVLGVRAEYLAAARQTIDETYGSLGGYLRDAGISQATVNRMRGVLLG
Procedure, shortened: (§1)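 A410 read each minute over 10 min at 37 °C. Residual activity compared with wells without inhibitor; IC50 by linear regression of % inhibition against concentration. Triplicate, two independent experiments.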

[2] = target: T2, Low molecular weight protein-tyrosine phosphatase A (Mycobacterium tuberculosis, UniProt P9WIA1); assay: Inhibition of Mycobacterium tuberculosis PTP-A using p-nitrophenyl phosphate as substrate measured for 10 mins by spectrofluorimetry; procedure, shortened: as §1
T2 sequence (P9WIA1 whole entry): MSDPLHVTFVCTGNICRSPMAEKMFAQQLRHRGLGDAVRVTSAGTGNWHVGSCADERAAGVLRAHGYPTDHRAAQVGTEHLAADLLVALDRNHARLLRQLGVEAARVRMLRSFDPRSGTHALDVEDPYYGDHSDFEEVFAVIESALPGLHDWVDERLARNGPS

[3] = Solubility of the compound; format: physicochemical
[4] = target: T3, Tyrosine-protein phosphatase non-receptor type 1 (Homo sapiens, UniProt P18031); assay: Inhibition of human PTP1B expressed in Escherichia coli BL21 DE3 using p-nitrophenyl phosphate as substrate measured for 10 mins by spectrofluorimetry
T3 sequence (P18031 whole entry): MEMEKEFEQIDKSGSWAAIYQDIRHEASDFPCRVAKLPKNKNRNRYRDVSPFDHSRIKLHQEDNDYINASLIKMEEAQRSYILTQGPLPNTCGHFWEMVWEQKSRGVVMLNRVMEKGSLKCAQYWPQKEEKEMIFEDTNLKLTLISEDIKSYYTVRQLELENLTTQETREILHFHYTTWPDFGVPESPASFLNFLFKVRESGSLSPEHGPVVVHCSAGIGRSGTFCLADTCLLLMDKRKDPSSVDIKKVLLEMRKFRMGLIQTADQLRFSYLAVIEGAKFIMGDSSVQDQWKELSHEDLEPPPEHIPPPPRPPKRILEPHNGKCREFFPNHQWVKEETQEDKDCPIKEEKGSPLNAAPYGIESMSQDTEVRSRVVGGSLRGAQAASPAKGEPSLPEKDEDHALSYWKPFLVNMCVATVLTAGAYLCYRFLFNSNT

[5] = target: T1, Phosphotyrosine-protein phosphatase PTPB; assay: Competitive inhibition of Mycobacterium tuberculosis PTP-B using p-nitrophenyl phosphate as substrate measured for 10 mins by Lineweaver-Burk plot analysis
Procedure, shortened: (§2)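 Kinetic mode determined with recombinant Mtb enzyme (PtpA or PtpB) using the screening conditions (20 mM imidazole pH 7.0, 37 °C, A410 read each minute for 10 min) but with pNPP varied over 0.5, 1.5, 3, 6, 8, 10, 15 and 25 mM. At least three inhibitor concentrations in the 5–60 μM range were used. Ki and mechanism were taken from Lineweaver–Burk double-reciprocal plots.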

[6] = target: T4, Low molecular weight protein-tyrosine phosphatase A (Mycobacterium tuberculosis) (UniProt P9WIA1); assay: Inhibition of Mycobacterium tuberculosis PTP-A using p-nitrophenyl phosphate as substrate at 25 uM measured for 10 mins by spectrofluorimetry
T4 sequence (whole entry): T2 sequence (P9WIA1 whole entry)
Procedure, shortened: (§3)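 Single-point screen at 25 μM final compound, added from 1.0 × 10−3 M DMSO stock, with recombinant Mtb PtpA or PtpB (0.4 μg/μL final) in 20 mM imidazole pH 7.0 with 40 mM pNPP. Reaction started by adding enzyme. p-Nitrophenol release read at 410 nm every min for 10 min at 37 °C. Residual activity was taken from the absorbance difference between 6 and 2 min; two experiments, each in triplicate.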

[7] = target: T5, Phosphotyrosine-protein phosphatase PTPB (Mycobacterium tuberculosis) (UniProt P96830); assay: Inhibition of Mycobacterium tuberculosis PTP-B using p-nitrophenyl phosphate as substrate at 25 uM measured for 10 mins by spectrofluorimetry; procedure, shortened: as §3
T5 sequence (whole entry): T1 sequence (P96830 whole entry)

[8] = target: T2, Low molecular weight protein-tyrosine phosphatase A; assay: Inhibition of Mycobacterium tuberculosis PTP-A
[9] = target: T2, Low molecular weight protein-tyrosine phosphatase A; assay: Competitive inhibition of Mycobacterium tuberculosis PTP-A using p-nitrophenyl phosphate as substrate measured for 10 mins by Lineweaver-Burk plot analysis; procedure, shortened: as §2
[10] = Selectivity index, ratio of IC50 for human PTP1B to IC50 for Mycobacterium tuberculosis PTP-A
Procedure, shortened: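 Selectivity index calculated as IC50 for human PTP1B divided by IC50 for Mtb PtpA. Both IC50 values came from pNPP hydrolysis assays read at 410 nm for 10 min at 37 °C.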

[11] = target: T4, Low molecular weight protein-tyrosine phosphatase A (Mycobacterium tuberculosis); assay: Ratio of IC50 to Ki for Mycobacterium tuberculosis protein tyrosine phosphatase-A

Structure (SMILES)	IC50 [1]	IC50 [2]	solubility [3]	IC50 [4]	Ki [5]	inhibition [6]	inhibition [7]	IC50 [8]	Ki [9]	Ratio IC50 [10]	Ratio [11]
O=C(/C=C/c1ccc2ccccc2c1)c1ccc(Br)cc1	25 µM	> 50 µM	soluble	29 µM	10 µM	11%	42%	–	–	–	–
CCCCCC1=C/C(=C/c2[nH]c(-c3ccc[nH]3)cc2OC)N=C1C [PRODIGIOSIN]	–	–	–	–	–	–	–	8.8 µM	–	–	–
COc1cc(-c2[nH]ccc2Cl)oc1C1=C2N=C3C=C2[C@H](C(C)C)[C@H]1CCCCCCCC3 [ROSEOPHILIN]	–	–	–	–	–	–	–	8.8 µM	–	–	–
COc1ccc(C(=O)/C=C/c2ccc(OCc3ccccc3)c(OC)c2)c(OC)c1	> 100 µM	15 µM	soluble	263 µM	–	40%	0%	–	12 µM	18	1.3
O=C(/C=C/c1ccc2c(c1)OCO2)c1ccc([N+](=O)[O-])cc1	51 µM	62 µM	soluble	23 µM	13 µM	33%	34%	–	–	–	–
O=C(O)c1ccc(/C=C/C(=O)c2ccc3ccccc3c2)cc1	12 µM	> 100 µM	soluble	3090 µM	8 µM	9%	70%	–	–	–	–
O=C(/C=C/c1ccc2c(c1)OCO2)c1cccc([N+](=O)[O-])c1	> 100 µM	45 µM	soluble	107 µM	–	26%	6%	–	29 µM	2.4	1.5
O=C(/C=C/c1ccc2ccccc2c1)c1ccc(Cl)s1	57 µM	32 µM	soluble	100 µM	–	31%	49%	–	23 µM	3.1	1.4
